Experimental data taken from PubChem BioAssay.
Inconclusive results are not listed.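 The calls were made as follows, unless noted: active = viability increase at or above a cutoff of the median across tested compounds plus 3 SD (cut at about 8.5% in these data, passing the limit was not always enough); inconclusive = some gains above the cutoff, reason not given; inactive = the rest.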

Assays:
[1] = OD615 S. cerevisiae growth inhibition, permissive medium, pilot counter-assay, permissive growth control for S. cerevisiae lifespan shortening project (AID 705;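 active = growth inhibition above 25% in both replicates, a cutoff set 3 SD above the mean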); conditions: OD615, 24 h, at 10 µM, stronger effect = higher value
Outline: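 Material: engineered DeaD yeast; Compound: one dose 10 µM, DMSO 0.25% final; Detection: absorbance (optical density) at 615 nm; Buffer or medium: permissive raffinose/galactose medium; Timing: 24 h exposure, 30 °C.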

[2] = Restrictive medium S. cerevisiae growth inhibition, OD615, pilot screen of yeast lifespan reduction project, restrictive growth control (AID 706;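 active = growth inhibition above a set limit, 3 SD over mean compound inhibition, in both replicates, cut at about 43% in these data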;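 also: modified DeaD lifespan yeast strain shifted to restrictive glucose medium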); conditions: OD615, 48 h, at 10 µM, stronger effect = higher value
Outline: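 Buffer or medium: restrictive glucose medium (CSMM-D); test system: modified S. cerevisiae; doses: single dose of 10 µM compound final, 0.25% DMSO; schedule: 48 h compound exposure at 30 °C; detection: absorbance (optical density) measured at 615 nm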

[3] = viability gain of MRP-1-high H69AR cells under doxorubicin, pilot screen, MRP-1 activator project, CellTiter-Glo, duplicate (AID 807); conditions: H69AR viability with doxorubicin, CellTiter-Glo luminescence; at 10 µM; stronger effect = higher value;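 also: compound pretreatment 18-22 h then 72 h combined with doxorubicin; 0% = doxorubicin alone and 100% = vehicle without doxorubicin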
[4] = growth suppression of beta-catenin knockout HCT116, pilot screen, human colon tumor cells (AID 823;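 active = cell viability at or below a set limit in both duplicate runs, the limit being the all-compound median minus 4 SD, cut at about 23% in these data, passing the limit was not always enough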;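 also: 0% = wells killed by 20 µM Hyamine and 100% = untreated DMSO cell wells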); conditions: CellTiter-Glo, 60 h, at 10 µM, stronger effect = lower value
[5] = growth suppression of PTEN-deleted HCT116, pilot screen, cell-based, HCT116 clonal line, CellTiter-Glo (AID 824;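 active = viability at or below 27.92% in each of two runs, the all-compound median minus 4 SD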;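 also: 0% = 20 µM Hyamine control and 100% = vehicle cell control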); conditions: 60 h, at 10 µM, stronger effect = lower value
[6] = inhibitors of the yeast RAM network, pilot screen, dse1pr::URA3 reporter, 5-FOA selection (AID 869;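 active = inhibition over a set limit, the all-compound mean plus 3 SD, in both replicate runs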;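 also: 0% = DMSO wells with no growth and 100% = 10 µM 1-NA-PP1 with full growth; RAM network block rescues cells from 5-FOA so hits raise OD615 growth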); conditions: S. cerevisiae dse1pr::URA3 5-FOA growth, OD615, 2 d; at 10 µM; stronger effect = higher value; strain carries analog-sensitive mutant Cbk1 kinase
[7] = RAM signaling pathway blockade in yeast – S. cerevisiae, Pdr1DBD-CYC8 efflux-inhibited sensitized strain, primary screen (AID 1298;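 active = RAM network inhibition above 8.4% in each of two replicates, 3 SD over the compound average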;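 also: 0% = DMSO untreated cells without growth and 100% = 10 µM 1-NA-PP1 full growth; higher means more yeast growth rescued from 5-FOA killing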); conditions: S. cerevisiae cbk1-as DSE1-URA3 strain, 5-FOA growth OD615, 2 d; at 50 µM; stronger effect = higher value

CCOC(=O)c1[nH]c2cc(OC)c(OC)cc2c1NC(=O)c1ccc2c(c1)OCO2
inactive: growth inhibition [1] -7.63% | growth inhibition [2] -10.9% | viability increase [3] -1.41% | viability [4] 102% | viability [5] 101% | inhibition [6] 2.13% | RAM network inhibition [7] 7.33%

Cc1csc(NC(=O)C(CC(C)C)NS(=O)(=O)c2ccc3c(c2)oc(=O)n3C)n1 (stereo not given)
inactive: growth inhibition [1] 2.94% | growth inhibition [2] -3.39% | viability increase [3] -0.77% | viability [4] 103% | viability [5] 106% | inhibition [6] 1.33% | RAM network inhibition [7] 2.74%

CC1CC(C)CN(c2nc3c(c(=O)[nH]c(=O)n3C)n2CCSc2nc3ccccc3o2)C1 (stereo not given)
inactive: growth inhibition [1] -8.58% | growth inhibition [2] -7.3% | viability increase [3] -2.41% | viability [4] 93.2% | viability [5] 93.6% | inhibition [6] 0.335% | RAM network inhibition [7] -0.32%

CCCC1(C(=O)O)NC(c2ccccc2O)C2C(=O)N(c3cccc(Cl)c3)C(=O)C21 (stereo not given)
inactive: growth inhibition [1] 6.45% | growth inhibition [2] 7.74% | viability increase [3] 0.1% | viability [4] 107% | viability [5] 94.5% | inhibition [6] 0.955% | RAM network inhibition [7] 0.05%

O=C1C(C=NCc2cccnc2)=C(O)c2ccccc21
inactive: growth inhibition [1] -6.25% | growth inhibition [2] -0.095% | viability increase [3] -2.11% | viability [4] 94.1% | viability [5] 93.4% | inhibition [6] 1.67% | RAM network inhibition [7] 2.36%

Cc1ccc(C)c(N2CCN(C(=O)C3CCCN(S(=O)(=O)c4cnc[nH]4)C3)CC2)c1 (stereo not given)
inactive: growth inhibition [1] 5.12% | growth inhibition [2] -0.49% | viability increase [3] 2.66% | viability [4] 94.9% | viability [5] 95.4% | inhibition [6] 2.12% | RAM network inhibition [7] -0.52%

O=c1cc(-c2ccccc2Cl)c2c([nH]1)CCC2
inactive: growth inhibition [1] -9.7% | growth inhibition [2] 0.91% | viability increase [3] -2.8% | viability [4] 94.5% | viability [5] 87.2% | inhibition [6] 1.71% | RAM network inhibition [7] 0.26%

CCOc1ccc2nc(N3CCC(C(=O)N4CCN(C(=O)c5ccco5)CC4)CC3)sc2c1
inactive: growth inhibition [1] -10.8% | growth inhibition [2] -9.39% | viability increase [3] -4.93% | viability [4] 69.7% | viability [5] 77.7% | inhibition [6] 0.305% | RAM network inhibition [7] 3.91%

CCOC(=O)c1ccc(NC(=O)c2nccnc2C(=O)O)cc1
inactive: growth inhibition [1] -4.96% | growth inhibition [2] -2.24% | viability increase [3] -1.42% | viability [4] 98.1% | viability [5] 96.6% | inhibition [6] 1.07% | RAM network inhibition [7] -0.42%

N#CC1=C2C=CC=CN2CC1=O
inactive: growth inhibition [1] -23.9% | growth inhibition [2] -15.7% | viability increase [3] -2.42% | viability [4] 91.2% | viability [5] 93.1% | inhibition [6] 1.7% | RAM network inhibition [7] 2.23%

O=C(Nc1ccon1)c1cccc(C(F)(F)F)c1
inactive: growth inhibition [1] -9.21% | growth inhibition [2] -5.36% | viability increase [3] 2.41% | viability [4] 104% | viability [5] 101% | inhibition [6] 0.075% | RAM network inhibition [7] 0.62%

O=C(Nc1ccc2oc(-c3ccccc3)nc2c1)c1ccncc1
inactive: growth inhibition [1] -2.31% | growth inhibition [2] -10.5% | viability increase [3] 2.36% | viability [4] 79.7% | viability [5] 77.9% | inhibition [6] 0.165% | RAM network inhibition [7] 1.62%

Cc1cc(C(=O)N2CCN(S(C)(=O)=O)CC2)cs1
inactive: growth inhibition [1] -7.07% | growth inhibition [2] -12.8% | viability increase [3] -1.25% | viability [4] 94.5% | viability [5] 88.9% | inhibition [6] 1.6% | RAM network inhibition [7] -0.04%

COc1ccccc1-c1cc(C(=O)N2CCCCC2)no1
inactive: growth inhibition [1] -6.35% | growth inhibition [2] 11.2% | viability increase [3] -0.55% | viability [4] 103% | viability [5] 93.2% | inhibition [6] 2.1% | RAM network inhibition [7] 4.18%

CCOC(=O)N1CCC(NC(=O)c2ccc(CS(=O)(=O)c3ccccc3C)o2)CC1
inactive: growth inhibition [1] -9.38% | growth inhibition [2] -19.7% | viability increase [3] -0.86% | viability [4] 106% | viability [5] 98.5% | inhibition [6] -0.185% | RAM network inhibition [7] 7.2%
